Test results reported in ChEMBL document CHEMBL2331329, “Synthesis and biological evaluation of 2-(alkoxycarbonyl)-3-anilinobenzo[b]thiophenes and thieno[2,3-b]pyridines as new potent anticancer agents” (J Med Chem, 2013).
The source made the active and inactive calls. No cut-off for these calls is given here.

Assays:
HeLa [1] = experiment: Induction of apoptosis in human HeLa cells assessed as PARP cleavage at 10 nM after 24 hrs by Western Blot analysis; format: functional, cell-based
Procedure, shortened: (§1)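 HeLa cells exposed to 10 or 100 nM for 24 or 48 h, washed in ice-cold PBS, lysed on ice 30 min, spun at 15000g at 4 °C. 20 μg protein run on 7.5–15% SDS–PAGE, blotted to PVDF, blocked overnight at 4 °C. Primary antibodies 2 h at room temperature, peroxidase secondary 60 min, ECL detection, β-actin reprobe as loading control.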

HeLa [2] = experiment: Cell cycle arrest in human HeLa cells assessed as increase in activated cdc25 level at 10 to 100 nM after 24 to 48 hrs by Western Blot analysis; format: functional, cell-based; procedure, shortened: as §1
Jurkat [3] = experiment: Ratio of Combretastatin A-4 IC50 to compound IC50 for human Jurkat cells; format: functional
HT-29 [4] = experiment: Cytotoxicity against human HT-29 cells after 72 hrs by MTT assay; format: functional, cell-based; conditions: HT-29, 72 h
HeLa [5] = experiment: Cell cycle arrest in human HeLa cells assessed as accumulation at G2/M phase at >20 nM after 24 hrs by propidium iodide staining-based flow cytometry; format: functional
Procedure, shortened: (§2)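 Jurkat, HT-29 and HeLa cells in exponential growth (5 × 10^5 cells) treated 24 h at a range of concentrations. Fixed in ice-cold 70% ethanol, lysed with buffer containing RNase A and 0.1% Triton X-100, stained with propidium iodide. DNA content read by flow cytometry and the percentage of cells per cycle phase derived from DNA histograms.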

HeLa [6] = experiment: Induction of apoptosis in human HeLa cells assessed as early apoptotic cells at 10 to 100 nM by annexin V-FITC and propidium iodide staining-based flow cytometry; format: functional, cell-based; conditions: TDE = time-dependent effect
Procedure, shortened: (§3)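 HeLa cells treated 24 or 48 h, then co-labelled with annexin-V–FITC and propidium iodide. Flow cytometry with 488 nm excitation and emission at 525 nm (FITC) and 585 nm (PI); early apoptotic cells counted as annexin-V+/PI−. Mean ± SEM of three independent experiments.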

HeLa [7] = experiment: Induction of apoptosis in human HeLa cells assessed as decrease in unphosphorylated Mcl-1 at 10 to 100 nM after 24 hrs by Western Blot analysis; format: functional, cell-based; procedure, shortened: as §1
A549 [8] = experiment: Ratio of Combretastatin A-4 IC50 to compound IC50 for human A549 cells; format: functional
HeLa [9] = experiment: Cell cycle arrest in human HeLa cells assessed as accumulation at G2/M phase at 20 nM after 24 hrs by propidium iodide staining-based flow cytometry; format: functional; procedure, shortened: as §2
HeLa [10] = experiment: Induction of apoptosis in human HeLa cells assessed as caspase-9 cleavage at 10 to 100 nM after 24 to 48 hrs by Western Blot analysis; format: functional, cell-based; procedure, shortened: as §1
LoVo [11] = experiment: Cytotoxicity against human LoVo cells after 72 hrs by MTT assay; format: functional, cell-based
Procedure, shortened: (§4)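 MTT viability test: 8 × 10^3 cells per well settled 18 h at 37 °C, 5% CO2, then given fresh medium with compound (from 10 mM DMSO stocks, final DMSO ≤0.25%) for 72 h. […] CEMVbl-100 is a vinblastine-selected P-gp line; LoVoDoxo is grown in Ham's F12 with 0.1 μg/mL doxorubicin. Resistance index = resistant IC50/parental IC50.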

Jurkat [12] = experiment: Cell cycle arrest in human Jurkat cells assessed as accumulation at G2/M phase at 20 nM after 24 hrs by propidium iodide staining-based flow cytometry; format: functional; procedure, shortened: as §2
A549 [13] = experiment: Cytotoxicity against human A549 cells after 72 hrs by MTT assay; format: functional, cell-based; conditions: A549, 72 h
HT-29 [14] = experiment: Ratio of Combretastatin A-4 IC50 to compound IC50 for human HT-29 cells; format: functional
Jurkat [15] = experiment: Cell cycle arrest in human Jurkat cells assessed as accumulation at G2/M phase after 24 hrs by propidium iodide staining-based flow cytometry; format: functional; procedure, shortened: as §2
LoVo [16] = experiment: Resistance index, ratio of IC50 for human LoVo/DX cells to IC50 for human LoVo cells; format: functional; procedure, shortened: as §4
[17] = Cytotoxicity against human A549-T12 cells after 72 hrs by MTT assay; format: functional, cell-based; conditions: A549, 72 h
Procedure, shortened: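 Mean ± SE of at least three independent experiments. Resistance ratio = IC50 in resistant line/IC50 in nonresistant line.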

HeLa [18] = experiment: Cell cycle arrest in human HeLa cells assessed as reduction in phosphorylated cdc2 Tyr15 level at 10 to 100 nM after 24 to 48 hrs by Western Blot analysis; format: functional, cell-based; procedure, shortened: as §1
HL-60 = experiment: Ratio of Combretastatin A-4 IC50 to compound IC50 for human HL60 cells; format: functional
[19] = Cytotoxicity against mouse BNL 1ME A.7R.1 cells; format: functional, cell-based
Bos taurus [20] = species: Bos taurus; experiment: Displacement of [3H]colchicine from bovine brain tubulin at 1 uM after 20 mins by turbidimetric analysis
HeLa [21] = experiment: Induction of apoptosis in human HeLa cells assessed as mitochondrial membrane depolarization at 10 to 100 nM by JC-1 staining; format: functional, cell-based; conditions: TDE = time-dependent effect
Procedure, shortened: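 HeLa cells treated 24 or 48 h, then stained with the potentiometric dye JC-1. Proportion of cells with depolarised mitochondria read by flow cytometry. Mean ± SEM of three independent experiments.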

Bos taurus [22] = species: Bos taurus; experiment: Displacement of [3H]colchicine from bovine brain tubulin at 5 uM after 20 mins by turbidimetric analysis
PBL [23] = experiment: Cytotoxicity against human PBL cells after 72 hrs by MTT assay; format: cell-based
Procedure, shortened: (§5)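 Peripheral blood lymphocytes from healthy donors isolated on a Lymphoprep gradient and rested overnight in RPMI-1640 with 10% FBS. Nonadherent cells at 5 × 10^5 cells/mL, with 2.5 μg/mL PHA for proliferating cultures or without it for resting ones. Compound exposure 72 h, viability by MTT. Mean ± SEM of three experiments.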

PBL [24] = experiment: Cytotoxicity against human PHA-stimulated PBL cells after 72 hrs by MTT assay; format: cell-based; procedure, shortened: as §5
HeLa [25] = experiment: Induction of apoptosis in human HeLa cells assessed as caspase-3 cleavage at 10 to 100 nM after 24 to 48 hrs by Western Blot analysis; format: functional, cell-based; procedure, shortened: as §1
HeLa [26] = experiment: Induction of apoptosis in human HeLa cells assessed as early apoptotic cells after 24 to 48 hrs by annexin V-FITC/Propidium iodide staining-based flow cytometry; format: functional, cell-based; procedure, shortened: as §3
CCRF-CEM = experiment: Resistance index, ratio of IC50 for human CEM/VBL100 cells to IC50 for human CEM cells; format: functional; procedure, shortened: as §4
HeLa [27] = experiment: Induction of apoptosis in human HeLa cells assessed as ROS production at 10 to 100 nM after 24 to 48 hrs by HE staining-based flow cytometry relative to control; format: functional, cell-based
Procedure, shortened: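 HeLa cells treated 24 or 48 h, then stained with H2-DCFDA or hydroethidine. ROS read by flow cytometry against untreated control. Mean ± SEM of three independent experiments.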

HeLa [28] = experiment: Ratio of Combretastatin A-4 IC50 to compound IC50 for human HeLa cells; format: functional
MCF7 = experiment: Cytotoxicity against human MCF7 cells after 72 hrs by MTT assay; format: functional, cell-based; conditions: MCF7, 72 h

COC(=O)c1sc2cc(OC)ccc2c1Nc1cc(OC)c(OC)c(OC)c1
Activity (HeLa [1]): Active | Activity (HeLa [2]): Active | Ratio IC50 (Jurkat [3]): 2 | IC50 (HT-29 [4]): 0.9 nM | Activity (HeLa [5]): >80% | Activity (HeLa [6]): tde | Activity (HeLa [7]): Active | Ratio IC50 (A549 [8]): 2 | Activity (HeLa [9]): Active | Activity (HeLa [10]): Active | IC50 (LoVo [11]): 0.3 nM | Activity (Jurkat [12]): Active | IC50 (A549 [13]): 8.5 nM | Ratio IC50 (HT-29 [14]): 2 | Activity (Jurkat [15]): Dose-dependent effect | Ratio IC50 (LoVo [16]): 1.3 | IC50 [17]: 12.6 nM | Activity (HeLa [18]): Active | Ratio IC50 (HL-60): 2 | IC50 [19]: 2.1 nM | inhibition (Bos taurus [20]): 85% | Activity (HeLa [21]): tde | inhibition (Bos taurus [22]): 98% | IC50 (PBL [23]): > 10000 nM | IC50 (PBL [24]): > 10000 nM | Activity (HeLa [25]): Active | Activity (HeLa [26]): Dose-dependent effect | Ratio IC50 (CCRF-CEM): 0.4 | Activity (HeLa [27]): Active | Ratio IC50 (HeLa [28]): 2 | IC50 (MCF7): 0.7 nM
